≈ marks a conversion by molar mass, not a printed value.
Key:
[1] = MRT (0 to infinity) in Balb/c mouse at 25 mg/kg, po by LC-MS/MS analysis; type: ADME, organism-based; details: in vivo
How it was run: (§1)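 Female BALB/c mice (20–25 g), five per route. Oral dose 25 mg/kg in 0.5% carboxymethyl cellulose; i.v. dose 2.5 mg/kg in 10% DMSO/physiological saline. Blood sampled 5 min–72 h after p.o. and 2 min–48 h after i.v. Analyte quantified by LC/MS/MS (ESI positive, C18, isocratic methanol/water). Parameters from non-compartmental analysis.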

[2] = Toxicity in female Sprague-Dawley rat assessed as change in neutrophil level at 450 mg/kg/day, po administered for 4 weeks followed by 2 week recovery period (Rvb =18.5 +/- 5.3 %); type: organism-based; details: in vivo, 672 h
[3] = Inhibition of human Nav1.5 expressed in CHO cells at -80 mV holding potential by whole-cell patch-clamp method; type: cell-based
How it was run: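 CHO cells expressing Nav1.5, whole-cell patch clamp. Extracellular saline with 132 mM NaCl, 10 mM HEPES, pH 7.35; KCl/EGTA/MgATP pipette solution. Holding potential -80 mV, 20 ms step to -10 mV. Final compound concentrations 0.3–30 μM, diluted from DMSO stocks.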

[4] = molecular target: T1, Amine oxidase [flavin-containing] A (Homo sapiens, UniProt P21397); test: Inhibition of recombinant human MAOA expressed in baculovirus infected insect cells using kynuramine as substrate measured after 20 mins by LC-MS/MS analysis
T1 sequence (P21397 whole entry): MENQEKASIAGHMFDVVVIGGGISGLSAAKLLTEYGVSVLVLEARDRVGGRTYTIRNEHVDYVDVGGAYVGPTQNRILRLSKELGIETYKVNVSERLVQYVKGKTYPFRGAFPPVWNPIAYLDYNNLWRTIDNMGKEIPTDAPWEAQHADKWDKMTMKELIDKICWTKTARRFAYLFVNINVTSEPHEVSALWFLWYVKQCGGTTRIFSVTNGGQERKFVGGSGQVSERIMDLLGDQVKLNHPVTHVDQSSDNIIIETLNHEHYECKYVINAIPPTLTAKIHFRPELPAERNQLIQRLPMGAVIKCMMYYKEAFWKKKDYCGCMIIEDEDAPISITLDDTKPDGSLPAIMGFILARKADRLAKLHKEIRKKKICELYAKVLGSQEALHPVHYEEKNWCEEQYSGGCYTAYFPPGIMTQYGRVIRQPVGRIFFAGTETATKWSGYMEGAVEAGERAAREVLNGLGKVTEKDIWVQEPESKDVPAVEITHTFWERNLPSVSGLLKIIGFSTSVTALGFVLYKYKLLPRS
How it was run: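 Recombinant human MAO-A or MAO-B (50 μg/mL) in 100 mM potassium phosphate pH 7.4 with 5 mM MgCl2. Kynuramine substrate at 50 μM (MAO-A) or 25 μM (MAO-B). […] 4-Hydroxyquinoline formation measured by LC-MS/MS versus vehicle; IC50 derived.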

[5] = Toxicity in male Sprague-Dawley rat assessed as change in hemoglobin count at 50 mg/kg/day, po administered for 4 weeks followed by 2 week recovery period (Rvb =144 +/- 5 g/L); type: organism-based; details: in vivo, 672 h
[6] = MRT (0 to t) in Balb/c mouse at 2.5 mg/kg, iv by LC-MS/MS analysis; type: ADME, organism-based; details: in vivo; how it was run: as §1
[7] = Toxicity in female Sprague-Dawley rat assessed as change in white blood cell count at 450 mg/kg/day, po administered for 4 weeks followed by 2 week recovery period (Rvb =3.61 +/- 0.75 10^9/L); type: organism-based; details: in vivo, 672 h
[8] = system: Mycobacterium tuberculosis; test: Antitubercular activity against Mycobacterium tuberculosis isolate 12525 incubated for 7 days by microplate alamar blue assay; type: functional; details: isolate 12525, 168 h, time 7 day
How it was run: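 MIC determined by microplate alamar blue assay (MABA) following a published protocol.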

[9] = Toxicity in Mycobacterium tuberculosis H37Rv infected Balb/c mouse assessed as change in body weight at 100 mg/kg/day, po administered via gavage 5 times per week for 3 weeks starting from 10 days post-infection (reference value: 21.29 +/- 0.84 g); type: organism-based; details: in vivo, 504 h, time 21 day
[10] = AUC (0 to infinity) in Balb/c mouse at 25 mg/kg, po by LC-MS/MS analysis; type: ADME, organism-based; set-up: route oral, time infinity, dose 25 mg/kg; details: in vivo; how it was run: as §1
[11] = MRT (0 to t) in Balb/c mouse at 25 mg/kg, po by LC-MS/MS analysis; type: ADME, organism-based; details: in vivo; how it was run: as §1
[12] = AUC (0 to infinity) in Balb/c mouse at 2.5 mg/kg, iv by LC-MS/MS analysis; type: ADME, organism-based; set-up: time infinity, route intravenous, dose 2.5 mg/kg; details: in vivo; how it was run: as §1
[13] = Toxicity in male Sprague-Dawley rat assessed as change in reticulocyte level at 450 mg/kg/day, po administered for 4 weeks followed by 2 week recovery period (Rvb =2.48 +/- 0.34 %); type: organism-based; details: in vivo, 672 h
[14] = Cmax in Balb/c mouse at 2.5 mg/kg, iv by LC-MS/MS analysis; type: ADME, organism-based; set-up: route intravenous, dose 2.5 mg/kg; details: in vivo; how it was run: as §1
[15] = system: HepG2; test: Cytotoxicity against human HepG2 cells assessed as reduction in cell viability measured after 48 hrs by MTT assay; type: cell-based; details: HepG2, 48 h
How it was run: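 Cytotoxicity on Vero or HepG2 cells by MTT assay, run as previously reported.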

[16] = Stability in CD-1 mouse liver microsome at 1 uM measured after 30 mins in absence of NADPH by LC-MS/MS analysis; type: ADME; details: microsomes, 0.5 h
How it was run: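 Liver microsomes (male CD-1 mouse or pooled human), 1 mg/mL protein, compound 1 µM, 37°C with shaking. Started with 1 mM NADPH or run without cofactor. Quenched with ice-cold ACN/MeOH containing internal standard. Parent quantified by LC-MS/MS; 30 min concentration normalised to time zero.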

[17] = MRT (0 to infinity) in Balb/c mouse at 2.5 mg/kg, iv by LC-MS/MS analysis; type: ADME, organism-based; details: in vivo; how it was run: as §1
[18] = Mutagenicity in Salmonella typhimurium TA98 up to 1000 ug measured after 48 to 72 hrs in absence of S9 fraction by Ames test; type: toxicity; details: salmonella enterica subsp. enterica serovar typhimurium, dose <=1000 µg, time 48-72 hrs
How it was run: (§2)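 Mini-Ames, plate incorporation in 6-well format. Bacteria, compound (DMSO vehicle, top 1000 µg/well), and 10% S9 mix or PBS were mixed into molten agar at 45°C and poured over minimal agar, then incubated 37°C for 48-72 h. Revertants were counted manually and the background lawn inspected. A result is positive at ≥2-fold the mean vehicle revertants with a dose-related increase.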

[19] = Mutagenicity in Salmonella typhimurium TA100 up to 1000 ug measured after 48 to 72 hrs in presence of S9 fraction by Ames test; type: toxicity, subcellular; details: salmonella enterica subsp. enterica serovar typhimurium, dose <=1000 µg, time 48-72 hrs; how it was run: as §2
[20] = Terminal half life in Balb/c mouse at 25 mg/kg, po by LC-MS/MS analysis; type: ADME, organism-based; details: in vivo, read-out: beta t1/2 (converted)
How it was run: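 Female BALB/c mice, 20-25 g, five per route. Dosed 25 mg/kg p.o. in 0.5% carboxymethyl cellulose or 2.5 mg/kg i.v. in 10% DMSO/saline. Blood sampled 5 min-72 h (p.o.) or 2 min-48 h (i.v.), quantified by LC/MS/MS with ESI+. Parameters by non-compartmental analysis; F = (AUCpo×dose_iv)/(AUCiv×dose_po)×100%.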

CC(=O)NC[C@@H]1OC(=O)N2c3cc(F)c(N4CCSCC4)cc3OC[C@@H]12
MRT inf [1]: 15.2 h | Activity [2]: 11.8% | IC50 [3]: > 30 µM | IC50 [4]: 44.8 µM | Activity [5]: 136 g/L | MRT last [6]: 0.54 h | Activity [7]: 2.82 10^9/L | MIC [8]: 0.03 µg/mL (≈ 0.0787 µM) | Activity [9]: 21.25 g | AUC(0-inf) [10]: 7620 ng·h/mL | MRT last [11]: 7.59 h | AUC(0-inf) [12]: 1190 ng·h/mL | Activity [13]: 2.99% | Cmax [14]: 4200 ng/mL | IC50 [15]: > 64 µg/mL | Stabilty [16]: Stable | MRT inf [17]: 0.691 h | Activity [18]: Non-Toxic | Activity [19]: Non-Toxic | half-life [20]: 14.7 h

CC(=O)NC[C@@H]1OC(=O)N2c3cc(F)c(N4CC[S+]([O-])CC4)cc3OC[C@@H]12
MRT inf [1]: 10.8 h | IC50 [3]: > 30 µM | IC50 [4]: > 100 µM | MRT last [6]: 3.52 h | MIC [8]: 0.46 µg/mL (≈ 1.16 µM) | AUC(0-inf) [10]: 9020 ng·h/mL | MRT last [11]: 9.83 h | AUC(0-inf) [12]: 592 ng·h/mL | Cmax [14]: 115 ng/mL | IC50 [15]: > 64 µg/mL | Stabilty [16]: Stable | MRT inf [17]: 6.22 h | Activity [18]: Non-Toxic | Activity [19]: Non-Toxic | half-life [20]: 6.28 h

Reference: ChEMBL document CHEMBL4725282, “Discovery of a Conformationally Constrained Oxazolidinone with Improved Safety and Efficacy Profiles for the Treatment of Multidrug-Resistant Tuberculosis” (J Med Chem, 2020)
